Test results taken from ChEMBL document CHEMBL5325487, “Suramin analogues protect cartilage against osteoarthritic breakdown by increasing levels of tissue inhibitor of metalloproteinases 3 (TIMP-3) in the tissue” (Bioorg Med Chem, 2023).
The source made the active and inactive calls. The calls are words filed in the database; no cut-off is given here.

Assays:
SW1353 [1] = assay: Induction of TIMP3 protein level in human HTB-94 cells at 100 ug/ml incubated for 36 hrs by Western blotting analysis; type: functional, cell-based; settings: dose 100.0 µg/ml
How it was run: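 HTB94 cells (5×10^5/well) washed in serum-free DMEM and treated 36 h with 100 μg/mL in serum-free DMEM. Conditioned medium was TCA-precipitated and run on non-reducing 15% SDS-PAGE, then transferred to PVDF. TIMP-3 was detected with rabbit anti-TIMP-3 and an IRDye 800CW secondary by infrared imaging. Values are expressed as % of 100 μg/mL suramin-treated samples on the same blot. n = 3, mean ± SD.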

[2] = target: T1, Metalloproteinase inhibitor 3 (Homo sapiens, UniProt P35625); assay: Binding affinity to FLAG-tagged human TIMP3 expressed in HEK293 cells assessed as dissociation constant; type: cell-based
T1 sequence (P35625 whole entry): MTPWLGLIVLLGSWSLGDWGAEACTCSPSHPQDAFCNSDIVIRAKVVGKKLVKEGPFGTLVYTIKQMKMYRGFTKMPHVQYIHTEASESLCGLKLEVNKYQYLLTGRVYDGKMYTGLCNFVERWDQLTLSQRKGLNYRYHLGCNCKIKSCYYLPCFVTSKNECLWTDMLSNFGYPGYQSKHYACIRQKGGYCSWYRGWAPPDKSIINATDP

SW1353 [3] = assay: Cytotoxicity against human HTB-94 cells assessed as cell viability at 100 ug/ml measured after 36 h by MTS assay
[4] = Induction of TIMP3 protein level in human HTB-94 cells at 100 ug/ml incubated for 36 hrs by slot blotting analysis relative to suramin; type: functional, SW1353; settings: dose 100 µg/ml
How it was run: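 Serum-free 36 h treatment (100 μg/mL) of HTB94 cells (5×10^5/well). TCA-concentrated conditioned medium was slot-blotted onto nitrocellulose and probed with rabbit anti-TIMP-3 and an IRDye 800CW secondary, then imaged by infrared fluorescence. Pixel volume is expressed relative to 100 μg/mL suramin samples on the same blot (100%). n = 3, mean ± SD.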

Sus scrofa = species on record: Sus scrofa; assay: Inhibition of cartilage degradation in porcine cartilage explants assessed as inhibition of IL-1beta-induced aggrecan release at 100 ug/ml measured after 3 days by DMMB assay; type: functional, tissue-based; settings: Cartilage tissue, dose 100.0 µg/ml, time 3.0 day
How it was run: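 Porcine metacarpophalangeal cartilage explants (3–9-month-old pigs), rested 48 h after dissection, were washed and treated 72 h with IL-1β (10 ng/mL) plus 100 μg/mL analogue. Medium was DMEM with 0.1% FCS, amphotericin B and 10 mM HEPES. Aggrecan released into the medium was measured by DMMB assay. n = 3 biological × 2 technical replicates, mean ± SD.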

[5] = Induction of TIMP3 protein level in human HTB-94 cells incubated for 36 hrs by slot blotting analysis relative to 100 ug/ml suramin; type: functional, cell-based; settings: SW1353, 36 h
How it was run: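 Dose-response over 0–250 μg/mL for 36 h in serum-free DMEM using HTB94 cells (5×10^5/well). TIMP-3 in TCA-concentrated medium was measured by slot blot with anti-TIMP-3/IRDye 800CW detection, normalised to 100 μg/mL suramin on each blot. EC50 was fitted with a one-site specific binding model. n = 3, mean ± SD.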

SW1353 [6] = assay: Effect on ADAMTS4 mRNA level in human HTB-94 cells at 50 to 200 ug/ml incubated for 36 hrs by RT-qPCR analysis; type: functional, cell-based; settings: dose 50-200 µg/ml
How it was run: (§1)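 HTB94 cells (5×10^5/well) plated overnight, washed three times, then treated with analogue (50–200 μg/mL) in serum-free DMEM for 36 h. RNA was isolated and transcripts quantified by RT-qPCR (ΔΔCt), normalised to RN18S1 and to untreated cells. n = 3, mean ± SD.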

SW1353 [7] = assay: Effect on LRP1 mRNA level in human HTB-94 cells at 50 to 200 ug/ml incubated for 36 hrs by RT-qPCR analysis; type: functional, cell-based; settings: dose 50-200 µg/ml; how it was run: as §1
[8] = Cytotoxicity against porcine Chondrocyte assessed cell number at 100 ug/ml incubated for 3 days in presence of IL-1beta by MTS assay; type: toxicity, cell-based, Sus scrofa; settings: pig, 72 h, dose 100 µg/ml, time 3 day
How it was run: (§2)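 Primary porcine chondrocytes, released by pronase E then type II collagenase digestion of cartilage and plated at 10^4/well, were washed in serum-free DMEM. They were exposed to 100 μg/mL analogue, with or without IL-1β (10 ng/mL), for 3 days. Cell number was read by MTS against a twice freeze/thawed control. n = 3 biological replicates, mean ± SD.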

SW1353 [9] = assay: Effect on MMP13 mRNA level in human HTB-94 cells at 50 to 200 ug/ml incubated for 36 hrs by RT-qPCR analysis; type: functional, cell-based; settings: dose 50-200 µg/ml; how it was run: as §1
SW1353 [10] = assay: Effect on ADAMTS5 mRNA level in human HTB-94 cells at 50 to 200 ug/ml incubated for 36 hrs by RT-qPCR analysis; type: functional, cell-based; settings: dose 50-200 µg/ml; how it was run: as §1
[11] = Cytotoxicity against porcine Chondrocyte assessed cell number at 100 ug/ml incubated for 3 days by MTS assay; type: toxicity, cell-based, Sus scrofa; settings: pig, 72 h, dose 100 µg/ml, time 3 day; how it was run: as §2
SW1353 [12] = assay: Effect on TIMP3 mRNA level in human HTB-94 cells at 50 to 200 ug/ml incubated for 36 hrs by RT-qPCR analysis; type: functional, cell-based; settings: dose 50-200 µg/ml; how it was run: as §1

For `Nc1ccc(C(=O)Nc2cc(S(=O)(=O)O)cc3cc(S(=O)(=O)O)cc(S(=O)(=O)O)c23)cc1`, the Activity (SW1353 [1]) was “inactive”.

For `O=C(Nc1cc(S(=O)(=O)O)cc2cc(S(=O)(=O)O)cc(S(=O)(=O)O)c12)c1ccc([N+](=O)[O-])cc1`, the Activity (SW1353 [1]) was “inactive”.

Work on `O=C(Nc1cc(C(=O)Nc2ccc(S(=O)(=O)O)cc2)cc(C(=O)Nc2ccc(S(=O)(=O)O)cc2)c1)Nc1cc(C(=O)Nc2ccc(S(=O)(=O)O)cc2)cc(C(=O)Nc2ccc(S(=O)(=O)O)cc2)c1` yielded a Kd [2] of 6.88 nM.

With `O=C(Nc1cccc(C(=O)Nc2ccc(C(=O)Nc3cc(S(=O)(=O)O)cc4cc(S(=O)(=O)O)cc(S(=O)(=O)O)c34)cc2)c1)Nc1cccc(C(=O)Nc2ccc(C(=O)Nc3cc(S(=O)(=O)O)cc4cc(S(=O)(=O)O)cc(S(=O)(=O)O)c34)cc2)c1` the Activity (SW1353 [3]) was “Non-Toxic”, the Activity [4] was -50% and the inhibition (Sus scrofa) was “Active”.

In the case of `Nc1ccc(C(=O)Nc2ccc(C(=O)Nc3cc(S(=O)(=O)O)cc4cc(S(=O)(=O)O)cc(S(=O)(=O)O)c34)cc2)cc1`, the Activity (SW1353 [1]) is reported as “inactive”.

In the case of `O=C(Nc1ccc(C(=O)Nc2cc(S(=O)(=O)O)cc3cc(S(=O)(=O)O)cc(S(=O)(=O)O)c23)cc1)c1ccc([N+](=O)[O-])cc1`, the Activity (SW1353 [1]) is reported as “inactive”.

For `O=C(Nc1ccc(C(=O)Nc2cccc(C(=O)Nc3cc(S(=O)(=O)O)cc4cc(S(=O)(=O)O)cc(S(=O)(=O)O)c34)c2)cc1)Nc1ccc(C(=O)Nc2cccc(C(=O)Nc3cc(S(=O)(=O)O)cc4cc(S(=O)(=O)O)cc(S(=O)(=O)O)c34)c2)cc1`, the Activity (SW1353 [3]) was “Non-Toxic”, the Activity [4] was -50% and the inhibition (Sus scrofa) was “Active”. The EC50 [5] was 17000 nM.

`O=C(Nc1ccc(C(=O)Nc2ccc(C(=O)Nc3ccc(S(=O)(=O)O)c4cc(S(=O)(=O)O)cc(S(=O)(=O)O)c34)cc2)cc1)Nc1ccc(C(=O)Nc2ccc(C(=O)Nc3ccc(S(=O)(=O)O)c4cc(S(=O)(=O)O)cc(S(=O)(=O)O)c34)cc2)cc1` gave an EC50 [5] of 17000 nM.

Compound `O=C(Nc1cc(C(=O)Nc2ccc(S(=O)(=O)O)cc2S(=O)(=O)O)cc(C(=O)Nc2ccc(S(=O)(=O)O)cc2S(=O)(=O)O)c1)Nc1cc(C(=O)Nc2ccc(S(=O)(=O)O)cc2S(=O)(=O)O)cc(C(=O)Nc2ccc(S(=O)(=O)O)cc2S(=O)(=O)O)c1` has a Kd [2] of 4.66 nM.

With `O=C(Nc1cccc(C(=O)Nc2cc(C(=O)Nc3ccc(S(=O)(=O)O)c4cc(S(=O)(=O)O)cc(S(=O)(=O)O)c34)ccc2F)c1)Nc1cccc(C(=O)Nc2cc(C(=O)Nc3ccc(S(=O)(=O)O)c4cc(S(=O)(=O)O)cc(S(=O)(=O)O)c34)ccc2F)c1` the Kd [2] was 1.55 nM.

In the case of `Cc1ccc(C(=O)Nc2ccc(S(=O)(=O)O)c3cc(S(=O)(=O)O)cc(S(=O)(=O)O)c23)cc1NC(=O)c1cccc(NC(=O)Nc2cccc(C(=O)Nc3cc(C(=O)Nc4ccc(S(=O)(=O)O)c5cc(S(=O)(=O)O)cc(S(=O)(=O)O)c45)ccc3C)c2)c1` [SURAMIN], the Activity (SW1353 [6]) is reported as “inactive”, the Activity (SW1353 [7]) is reported as “inactive” and the Activity [8] is reported as “Non-Toxic”. The Activity (SW1353 [9]) was “inactive”, the Activity (SW1353 [10]) was “inactive” and the Activity [11] was “Non-Toxic”. The EC50 [5] was 15000 nM and the Activity (SW1353 [1]) was “Active”.

`Cc1ccc(C(=O)Nc2ccc(P(=O)(O)O)cc2P(=O)(O)O)cc1NC(=O)c1cccc(NC(=O)Nc2cccc(C(=O)Nc3cc(C(=O)Nc4ccc(P(=O)(O)O)cc4P(=O)(O)O)ccc3C)c2)c1` gave a Kd [2] of over 100 nM.

For `O=C(Nc1ccc(C(=O)Nc2ccc(C(=O)Nc3cc(S(=O)(=O)O)cc4cc(S(=O)(=O)O)cc(S(=O)(=O)O)c34)cc2)cc1)Nc1ccc(C(=O)Nc2ccc(C(=O)Nc3cc(S(=O)(=O)O)cc4cc(S(=O)(=O)O)cc(S(=O)(=O)O)c34)cc2)cc1`, the Activity (SW1353 [12]) was “inactive”, the Activity (SW1353 [6]) was “inactive” and the Activity (SW1353 [7]) was “inactive”. The Activity [8] was “Non-Toxic”, the Activity (SW1353 [9]) was “inactive” and the Activity (SW1353 [10]) was “inactive”. The Activity [4] was 30%, the Activity [11] was “Non-Toxic” and the EC50 [5] was 19000 nM. For the same compound, the Activity (SW1353 [1]) was “Active”.

`O=C(Nc1cccc(C(=O)Nc2ccc(S(=O)(=O)O)c3cc(S(=O)(=O)O)cc(S(=O)(=O)O)c23)c1)Nc1cccc(C(=O)Nc2ccc(S(=O)(=O)O)c3cc(S(=O)(=O)O)cc(S(=O)(=O)O)c23)c1` showed a Kd [2] of 26.5 nM.

Compound `O=C(Nc1cccc(C(=O)Nc2cc(S(=O)(=O)O)cc3ccc(S(=O)(=O)O)cc23)c1)Nc1cccc(C(=O)Nc2cc(S(=O)(=O)O)cc3ccc(S(=O)(=O)O)cc23)c1` has a Kd [2] of over 100 nM.
